Assay results: ChEMBL document CHEMBL1155234, “Dialkylamino and nitrogen heterocyclic analogues of hexadecylphosphocholine and cetyltrimetylammonium bromide: effect of phosphate group and environment of the ammonium cation on their biological activity” (Eur J Med Chem, 2009)
Values after ≈ are worked out from the molar mass of the structure shown.

Legend:
Jurkat = assay: Cytotoxicity against human Jurkat cells after 72 hrs by MTT assay; assay type: functional, cell-based
Outline: (§1)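 MTT end-point assay. Cells were exposed to compound at 1×10^-4 to 1×10^-8 mol l⁻¹ final for 72 h. Seeding was 3×10^3 cells ml⁻¹ for A-549, MCF-7 and MDA-MB-231; 5×10^3 for HeLa; 1×10^4 for Jurkat and CCRF-CEM. Media were DMEM/10% FCS (A-549, MCF-7, MDA-MB-231) or RPMI-HEPES/10% FCS (others). Formazan was dissolved in SDS for 12 h and read at 540 nm against untreated control, in triplicate. IC50 was curve-fitted.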

CCRF-CEM = assay: Cytotoxicity against human CCRF-CEM cells after 72 hrs by MTT assay; assay type: functional, cell-based; outline: as §1
HeLa = assay: Cytotoxicity against human HeLa cells after 72 hrs by MTT assay; assay type: functional, cell-based; outline: as §1
MDA-MB-231 = assay: Cytotoxicity against human MDA-MB-231 cells after 72 hrs by MTT assay; assay type: functional, cell-based; conditions: MDA-MB-231, 72 h; outline: as §1
MCF7 = assay: Cytotoxicity against human MCF7 cells after 72 hrs by MTT assay; assay type: functional, cell-based; conditions: MCF7, 72 h; outline: as §1
A549 = assay: Cytotoxicity against human A549 cells after 72 hrs by MTT assay; assay type: functional, cell-based; conditions: A549, 72 h; outline: as §1
Candida albicans = assay: Antifungal activity against Candida albicans CCM 8186 assessed as inhibition of colony formation after 24 hrs; assay type: functional
Outline: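 C. albicans came from 24-h Sabouraud agar cultures and was suspended at 5×10^5 cells ml⁻¹ in physiological solution pH 7.2, adjusted to A540 = 0.35. It was mixed with aqueous compound and double-concentrated Sabouraud medium and incubated 24 h at 37 °C. Each well was then subcultured on Sabouraud agar for 24 h at 37 °C. MFC was the lowest concentration giving no colonies.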

Acanthamoeba lugdunensis = assay: Trophocidal activity against Acanthamoeba lugdunensis assessed as viability for 14 days by trypan blue exclusion assay; assay type: functional
Outline: (§2)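 Trophozoites were grown axenically in PYG medium and seeded at 2×10^5 cells ml⁻¹ (100 µl), then mixed with compound in PYG at 37 °C. APCs were tested at 25–800 µM (six levels) and QUATs at 7.25–100 µM (five levels). Viability was scored by trypan blue exclusion. Eradication was confirmed by transfer to fresh PYG with growth monitored for 14 days. MTC was the lowest concentration giving 100% eradication.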

[1] = Toxicity in human erythrocytes assessed as hemolysis after 1 hr; assay type: cell-based, Erythrocyte
Outline: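 Citrated human blood erythrocytes were washed three times in Ca/Mg-free PBS (2000g, 10 min) and resuspended in glucose-containing phosphate buffer, pH 7.4. They were diluted 1:10 into compound-containing buffer to a final 6.7–6.8×10^7 cells ml⁻¹ and incubated 1 h at 37 °C with shaking. After centrifugation, supernatant absorbance at 542 nm was compared with fully lysed controls (CTAB).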

Acanthamoeba castellanii = assay: Trophocidal activity against Acanthamoeba castellanii 1BU assessed as viability for 14 days by trypan blue exclusion assay; assay type: functional; outline: as §2
Acanthamoeba polyphaga = assay: Trophocidal activity against Acanthamoeba polyphaga 5SU assessed as viability for 14 days by trypan blue exclusion assay; assay type: functional; outline: as §2
Acanthamoeba lenticulata = assay: Trophocidal activity against Acanthamoeba lenticulata 72/2 assessed as viability for 14 days by trypan blue exclusion assay; assay type: functional; outline: as §2

Compound	IC50 (Jurkat) [µM]	IC50 (CCRF-CEM) [µM]	IC50 (HeLa) [µM]	IC50 (MDA-MB-231) [µM]	IC50 (MCF7) [µM]	IC50 (A549) [µM]	MFC (Candida albicans; CCM 8186, 24 h) [µM]	MTC (Acanthamoeba lugdunensis) [µM]	EC50 at 1 hr [1] [µM]	MFC (Candida albicans) [µM]	MTC (Acanthamoeba castellanii) [µM]	MTC (Acanthamoeba polyphaga) [µM]	MTC (Acanthamoeba lenticulata) [µM]
CCCCCCCCCCCCCCCC[N+]1(C)CCCCCC1.[Br-]	0.8	1	1.82	2.84	0.72	0.67	9	12.5	35	–	–	–	–
CCCCCCCCCCCCCCCCOP(=O)([O-])OCC[N+]1(C)CCCCC1	14	11.2	57.2	51.7	54.8	> 100	8 (≈ 3.58 µg/mL)	200	25	–	–	–	–
CCCCCCCCCCCCCCCCOP(=O)([O-])OCC[N+]1(C)CCOCC1	7.7	8.25	21.7	11.4	22.4	42	8 (≈ 3.6 µg/mL)	200	30	–	–	–	–
CCCCCCCCCCCCCCCC[N+]1(C)CCCCC1.[Br-]	0.72	0.92	1.47	3.86	0.59	0.63	10	12.5	35	–	–	–	–
CCCCCCCCCCCCCCCCOP(=O)([O-])OCC[N+]1(C)CCCCCC1	18.2	9.8	53.1	49.8	51.5	55.1	8 (≈ 3.69 µg/mL)	50	25	–	–	–	–
CCCCCCCCCCCCCCCC[N+]1(C)CCCC1.[Br-]	0.82	1.35	2.29	3.8	0.62	0.53	10	12.5	35	–	–	–	–
CCCCCCCCCCCCCCCCOP(=O)([O-])OCC[N+]1(C)CCCCCCC1	38.6	43.8	55	45.6	53.3	55	8 (≈ 3.81 µg/mL)	50	30	–	–	–	–
CCCCCCCCCCCCCCCC[N+](C)(CCCC)CCCC.[Br-]	0.76	0.91	0.9	2.55	0.68	0.64	9	25	25	–	–	–	–
CCCCCCCCCCCCCCCC[N+]1(C)CCOCC1.[Br-]	3.57	4.16	5.61	5.75	0.89	0.87	24	50	45	–	–	–	–
CCCCCCCCCCCCCCCC[N+](C)(CC)CC.[Br-]	0.8	2.1	1.38	4.9	0.65	0.62	10	25	40	–	–	–	–
Cetyltrimethylammonium bromide	–	–	–	–	–	–	–	25	–	21	–	–	–
CCCCCCCCCCCCCCCCOP(=O)([O-])OCC[N+]1(C)CCCC1	10	9.3	46.2	37.9	39.3	53.2	8 (≈ 3.47 µg/mL)	200	30	–	–	–	–
CCCCCCCCCCCCCCCCOP(=O)([O-])OCC[N+](C)(CCC)CCC	28.6	19.2	55	40.6	50.6	55	16 (≈ 7.42 µg/mL)	400	30	–	–	–	–
CCCCCCCCCCCCCCCCOP(=O)([O-])OCC[N+](C)(CC)CC	19.6	9	49.4	34.4	53.7	59.4	4 (≈ 1.74 µg/mL)	200	30	–	–	–	–
CCCCCCCCCCCCCCCC[N+](C)(CCC)CCC.[Br-]	0.85	1.96	1.68	4.27	0.8	0.75	19	25	30	–	–	–	–
CCCCCCCCCCCCCCCCOP(=O)([O-])OCC[N+](C)(C)C [MILTEFOSINE]	10	13.5	41.6	37.6	39.2	44.7	4 (≈ 1.63 µg/mL)	400	30	–	31.25	31.25	20
CCCCCCCCCCCCCCCC[N+]1(C)CCCCCCC1.[Br-]	0.78	1	1.43	4.12	0.94	0.85	9	12.5	30	–	–	–	–
